# Assay outcomes as filed in PubChem.
# TDP2 inh: human TDP2 enzyme inhibitors, primary screen, biochemical, epi absorbance, recombinant enzyme. Tyrosyl-DNA phosphodiesterase 2 (Homo sapiens), O95551. T5PNP hydrolysis, p-nitrophenol absorbance 415 nm. inhibition, % at 12.8 µM. 370,000 tested, 0.34% active. AID 720702, 2013;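 active means inhibition above the mean of all tested compounds plus 3 SD, set per campaign, cut at about 25% in these data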;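 further: 0% = DMSO with enzyme and 100% = buffer with substrate but no TDP2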
# Target sequence (O95551 whole entry, looked up): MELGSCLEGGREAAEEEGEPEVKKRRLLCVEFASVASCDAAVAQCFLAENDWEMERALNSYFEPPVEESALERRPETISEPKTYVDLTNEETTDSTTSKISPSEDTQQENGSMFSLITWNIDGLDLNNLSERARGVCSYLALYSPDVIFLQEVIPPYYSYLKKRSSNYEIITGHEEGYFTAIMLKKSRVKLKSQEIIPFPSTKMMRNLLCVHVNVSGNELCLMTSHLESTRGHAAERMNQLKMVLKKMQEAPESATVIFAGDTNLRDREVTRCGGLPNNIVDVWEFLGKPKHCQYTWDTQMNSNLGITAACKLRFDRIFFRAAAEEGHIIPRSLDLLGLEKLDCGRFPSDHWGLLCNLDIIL
#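 Test system: Human TDP2 enzyme | Reagent: 5 mM T5PNP | Compound dosing: 12.8 µM single point, 1% DMSO | Incubation: Enzyme reaction with compound for 2 h at 37 °C | Technique: p-Nitrophenol epi absorbance | Read-out: % inhibition relative to enzyme-containing and enzyme-free wells | Benchmarks: High control without enzyme, low control DMSO plus TDP2 | Replicates: Singlicate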
# GSTO1 counter: inhibitors of recombinant GSTO1, primary screen, counter-screen for RBBP9 inhibitor project, biochemical, fluorescence polarization; 300,000 tested, 1.1% active; activity-based probe fluorescence polarization; Glutathione S-transferase omega-1 (Homo sapiens), P78417; inhibition, % at 5.96 µM;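 active means inhibition above the campaign mean inhibition plus 3 SD, cut at about 35% in these data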;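 further: 0% = GSTO1-1 with DMSO and 100% = wells lacking GSTO1-1 enzyme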
# Target sequence (P78417 whole entry, looked up): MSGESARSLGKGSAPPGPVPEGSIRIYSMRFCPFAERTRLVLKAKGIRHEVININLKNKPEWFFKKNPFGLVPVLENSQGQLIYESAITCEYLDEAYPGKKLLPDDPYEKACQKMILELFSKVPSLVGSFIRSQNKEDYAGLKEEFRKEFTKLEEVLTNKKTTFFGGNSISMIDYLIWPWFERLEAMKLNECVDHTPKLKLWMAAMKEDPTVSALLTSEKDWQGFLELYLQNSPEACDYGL
# TCR-CD3 inh: inhibitors of human TCR-CD3 interaction, primary screen, biochemical, fluorescence, TAMRA-labeled TCR probe; inhibition, % at 9.4 µM; T-cell receptor (TCR); 360,000 tested, 0.37% active;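 further: recombinant mutant TCR 2C K166C tagged with TAMRA read by polarization; 0% = receptor in buffer alone and 100% = receptor with positive control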
# Apaf-1 inh: inhibitors of human Apaf-1 apoptosome, primary screen, biochemical, DEVD-Rh110 fluorescence, uHTS; Apoptotic protease-activating factor 1 (Homo sapiens), O14727; reconstituted apoptosome caspase-3 activity; inhibition, % at 20 µM; 330,000 tested, 0.71% active; AID 489030, 2010; active means inhibition of at least 40% at 20 µM;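 further: plate controls were DMSO wells for no effect and DEVD-CHO caspase inhibitor wells for full effect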
#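 Medium: Hepes buffer, pH 7.5 / System: biochemical Apaf-1 apoptosome reconstitution / Measured by: Rh110 fluorescence, excitation 480 nm, emission 540 nm / Times: compound with Apaf-1, dATP, procaspase-3 30 min, then 50 min reaction, room temperature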
# SIAE primary: human SIAE inhibitors, primary screen, biochemical, fluorescence polarization, FP-Rh probe, 1536-well HTS | Sialate O-acetylesterase (Homo sapiens), Q9HAT2 | SIAE FP-Rh probe binding | inhibition, % at 9.66 µM | 370,000 tested, 0.69% active | AID 1053197, 2014;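 active means inhibition above a cutoff: mean of compounds within the control limits plus 3 SD of those, cut at about 17% in these data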;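 further: 0% = plate median of compound wells and 100% = probe without SIAE protein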
# PAD4 inh: human PAD4 inhibitors, primary screen, biochemical, fluorescence polarization, 1536-well format | Protein-arginine deiminase type-4 (Homo sapiens), Q9UM07 | inhibition, % at 6.36 µM | recombinant PAD4, RCA probe fluorescence polarization | 330,000 tested, 0.41% active;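 active means percent inhibition above a cutoff equal to the mean of all tested compounds plus 3 SD, cut at about 15% in these data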;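 further: 0% = PAD4 with RCA probe and DMSO and 100% = probe without PAD4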
# BSA TAMRA ctr: compounds interfering with TAMRA-BSA probe, counter-screen for TCR-CD3 interaction inhibitor project, biochemical, fluorescence, TAMRA-labeled BSA; shares compounds with TCR-CD3 inh; TAMRA-labeled BSA probe fluorescence counterscreen; inhibition, % at 9.4 µM; 1,200 tested, 10% active; in the data active means inhibition above about 23%;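 further: 0% = buffer low control and 100% = reference high control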
# TCR-CD3 inh conf: TCR-CD3 interaction inhibitors, retest, confirmation, biochemical, fluorescence, TAMRA-labeled TCR probe. shares compounds with TCR-CD3 inh. TAMRA-labeled TCR probe fluorescence binding assay. inhibition, % at 9.4 µM. 1,200 tested, 48% active
# Numbers without * were called inactive; . = no result given. Shown are actives, neighbours in structure and some others; about 2.4% of the full set was active somewhere. Unless noted, no stated cut-off is given here; in the data, active means inhibition above about 19%; inactive means the rest.
SMILES,TDP2 inh,GSTO1 counter,TCR-CD3 inh,Apaf-1 inh,SIAE primary,PAD4 inh,BSA TAMRA ctr,TCR-CD3 inh conf
O=C(O)C1CC(c2ccccc2)=Nc2ccccc2S1 (stereo not given),-8,7,5,-9,2,-2,.,.
CCOc1cccc(/C=N/NC(=S)Nc2cc(S(=O)(=O)N3CCOCC3)ccc2N2CCOCC2)c1O,-14,-66,21*,12,9,3,-2,3
CC/C=C\C/C=C\C/C=C\CCCCCCCC(=O)O,7,-7,4,-6,-2,4,.,.
CCOC(=O)c1ccc(N=Nc2c(C)[nH]n(-c3ccccc3)c2=O)cc1,-10,3,1,6,-2,6,.,.
COc1cc(OC)cc(C(=O)NNC(=S)NC(=O)c2cccnc2)c1,11,7,23*,2,3,-4,-3,20*
O=c1nc2c(O)cccn2c2c1c(=O)[nH]c1ccccc12,-21,.,54*,.,3,.,-11,13
Cc1nnc(NC(=O)CSc2nnc(CC(=O)Nc3ccccc3F)n2C)s1,-12,8,66*,-2,-2,6,2,3
CC(=O)c1nc(N2C(=O)CC(Cc3ccc(C)cc3)C2=O)sc1C (stereo not given),-5,-5,56*,0,-3,-6,-2,4
CCC(=O)NC(=S)NNC(=O)c1ccc(OC)cc1,-3,16,20*,-7,4,-1,-3,6
Cc1cc(C)cc(NC(=O)C(OC(=O)c2ccc(NC(=O)CC#N)cc2)c2ccccc2)c1 (stereo not given),9,-127,27*,24,-111,-9,-6,10
COc1ccc(C2CC(c3cccs3)=NN2C(=O)c2ccccc2)cc1OC (stereo not given),5,-6,3,8,-1,3,.,.
CC[C@]12c3[nH]c4cc(-c5ccco5)ccc4c3CCN1C(=O)[C@@H](CC(=O)NCCc1ccccn1)C[C@@H]2C(=O)N1CCN(C(=O)c2ccco2)CC1,2,.,-10,15,4,-4,.,.
Cn1cnc2c(cnn2C)c1=O,7,.,28*,.,4,.,1,3
O=C(NNC(=O)c1cc(-c2ccncc2)nc2ccccc12)c1ccccc1O,-13,10,28*,7,-1,-4,-10,21*
CCc1ccc2cc(C)cc(C)c2n1,4,.,-6,.,-2,.,.,.
C#CCOCCOCCOCCNc1nc(N2CCN(C(=O)Cn3cc(CCCCN)nn3)CC2)nc(N2CCN(C(=O)Cn3cc(CC(C)O)nn3)CC2)n1 (stereo not given),0,7,2,5,-1,-4,.,.
CCOC(=O)c1c(C)[nH]c(C(=O)C(C)OC(=O)c2ccc(NC(=O)CC#N)cc2)c1C (stereo not given),-5,.,52*,14,-54,4,5,6
Cc1nn(C)c(C(=O)N/N=C/c2ccc(Br)cc2)c1Cl,-2,-9,21*,-8,-1,-5,1,3
Cc1cc(C(=O)N/N=C/c2cc(Cl)cc([N+](=O)[O-])c2O)n[nH]1,-1,-6,28*,-5,-4,-2,-6,34*
COc1ccc(-n2nc3c(c2NC(=O)C(C)Cl)CSC3)cc1 (stereo not given),-16,2,-7,7,0,0,.,.
Cc1ccc(Cc2c(-c3cccc(Br)c3)nc3ccc(C)cn23)cc1,-2,.,77*,.,-8,.,-9,-1
COc1cc(OC)c2c(c1O)OC(c1ccccc1)CC2=O (stereo not given),-1,24,39*,-18,4,4,-6,19*
Cc1cccc(/C=N/NC(=O)c2c(-c3ccccc3)noc2C)c1O,-9,-1,24*,-5,5,5,-7,18
CCC(C)N(c1nc(C)nc2c1nnn2Cc1ccccc1)C(C)CC (stereo not given),2,.,.,.,2,.,.,.
O=C(NNC(=S)NC(=O)c1ccccc1)c1cccc([N+](=O)[O-])c1,-4,-7,-2,7,-1,-2,.,.
SMILES,TDP2 inh,GSTO1 counter,TCR-CD3 inh,Apaf-1 inh,SIAE primary,PAD4 inh,BSA TAMRA ctr,TCR-CD3 inh conf
Cc1ccc2c(c1)c1nc3ccccc3nc1n2C,8,-2,-6,-14,-5,-1,.,.
CCN(CC)C(=O)[C@H]1C[C@H](CC(=O)NC/C=C(\C)CCC=C(C)C)C(=O)N2CCc3c([nH]c4ccc(Cl)cc34)[C@]12C,-7,.,-2,36,2,-1,.,.
COCCNC(=O)c1ccccc1NC(=O)C1COc2ccccc2O1 (stereo not given),6,9,3,2,1,5,.,.
O=C1CC(c2ccc(O)c(O)c2)Oc2c1ccc(O)c2O (stereo not given),-11,44*,28*,-23,11,6,-23,33*
CN(CC(=O)Nc1ccc(F)cc1)C(=O)COC(=O)c1ccc(=O)n(Cc2ccccc2)n1,6,.,87*,-6,3,1,2,3
COc1ccc(C(C2C(=O)CC(C)(C)CC2=O)C2C(=O)CC(C)(C)CC2=O)cc1CO,7,.,1,-1,-12,.,.,.
O=S(=O)(c1ccc(Br)cc1)n1c(Cc2ccccc2)nc2ccccc21,-1,4,5,2,4,-2,.,.
